Active and inactive are the calls of the source. Unless noted, the rule behind the calls is not given here.
Assays:
Cavia porcellus [1] = experiment: Inhibition of [beta-Ala8]NKA(4-10)-induced bronchoconstriction in anesthetized Dunkin Hartley guinea pig at 10 nmol/kg, it relative to control; assay type: functional
How it was run: (§1)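 Male Dunkin Hartley guinea pigs (350–400 g) were anesthetized with urethane 1.5 g/kg sc, kept at 36 °C and ventilated at 60 strokes/min. After two reproducible control responses to agonist (1 nmol/kg iv, jugular vein), antagonist was given intratracheally near the bronchial bifurcation. Dosing was 5 and 30 min before challenge, with challenges repeated every 30 min up to 4 h. Bronchoconstriction = insufflation pressure rise over basal (mmHg), expressed as % inhibition of control.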

Substance-P receptor = Substance-P receptor (Homo sapiens, UniProt P25103); experiment: Displacement of [3H][Sar9]SP sulfone from human NK1 receptor expressed in U373MG cells; assay type: cell-based, U-373MG ATCC
How it was run: (§2)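 Competition binding was run on membranes of cells stably transfected with the human receptor: U-373MG for NK-1, CHO-K1 for NK-2 and NK-3. NK-1 used [3H][Sar9]SP sulfone at 1.2 nM. Affinity is given as pKi (−log Ki).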

Cavia porcellus [2] = experiment: Inhibition of [beta-Ala8]NKA(4-10)-induced bronchoconstriction in intratracheally dosed anesthetized Dunkin Hartley guinea pig; assay type: functional; settings: Trachea, inhaled or nasal; how it was run: as §1
[3] = molecular target: T1, Substance-K receptor (Rattus norvegicus) (UniProt P16610); experiment: Antagonist activity at NK2 receptor in rat urinary bladder assessed as effect on beta-Ala8]NKA(4-10)-induced mechanical activity; assay type: functional; settings: filed as antagonist
T1 sequence (whole entry): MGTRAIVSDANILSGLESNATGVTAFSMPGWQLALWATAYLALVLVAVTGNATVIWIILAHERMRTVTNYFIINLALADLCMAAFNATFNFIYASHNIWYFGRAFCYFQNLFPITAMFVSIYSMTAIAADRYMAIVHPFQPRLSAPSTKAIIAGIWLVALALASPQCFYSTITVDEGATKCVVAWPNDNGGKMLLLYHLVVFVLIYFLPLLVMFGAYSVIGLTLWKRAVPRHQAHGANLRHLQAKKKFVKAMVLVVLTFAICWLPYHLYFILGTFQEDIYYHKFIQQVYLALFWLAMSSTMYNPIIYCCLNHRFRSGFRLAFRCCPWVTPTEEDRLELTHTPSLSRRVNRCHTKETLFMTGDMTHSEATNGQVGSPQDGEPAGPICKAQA
How it was run: (§3)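 Isolated smooth muscle strips were held in oxygenated (96% O2/4% CO2) Krebs–Henseleit at NaCl 119, NaHCO3 25, KH2PO4 1.2, MgSO4 1.5, CaCl2 2.5, KCl 4.7 and glucose 11 mM. Cumulative agonist concentration–response curves were run after 15 min antagonist incubation. pKB = log(dose ratio − 1) − log[antagonist], as the mean of individual values.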

Substance-K receptor = molecular target: T2, Substance-K receptor (Homo sapiens, UniProt P21452); experiment: Displacement of [125I]neurokinin A from human NK2 receptor expressed in CHOK1 cells; assay type: cell-based, CHO-K1; how it was run: as §2
T2 sequence (P21452 whole entry): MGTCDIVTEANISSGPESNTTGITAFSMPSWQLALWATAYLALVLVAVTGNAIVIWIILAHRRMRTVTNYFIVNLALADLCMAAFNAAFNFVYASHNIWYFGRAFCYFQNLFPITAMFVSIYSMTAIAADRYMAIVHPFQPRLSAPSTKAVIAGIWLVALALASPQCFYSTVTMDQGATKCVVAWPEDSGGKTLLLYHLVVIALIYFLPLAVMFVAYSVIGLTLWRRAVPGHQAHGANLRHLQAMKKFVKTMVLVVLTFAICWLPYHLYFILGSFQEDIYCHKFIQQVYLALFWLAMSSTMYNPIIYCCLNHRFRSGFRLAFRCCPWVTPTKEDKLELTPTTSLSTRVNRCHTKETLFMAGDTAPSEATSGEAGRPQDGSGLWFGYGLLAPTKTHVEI

[4] = molecular target: T3, Neuromedin-K receptor (Cavia porcellus) (UniProt P30098); experiment: Antagonist activity at NK3 receptor in guinea pig ileum assessed as effect on senktide-induced mechanical activity; assay type: functional, tissue-based; settings: filed as antagonist
T3 sequence (whole entry): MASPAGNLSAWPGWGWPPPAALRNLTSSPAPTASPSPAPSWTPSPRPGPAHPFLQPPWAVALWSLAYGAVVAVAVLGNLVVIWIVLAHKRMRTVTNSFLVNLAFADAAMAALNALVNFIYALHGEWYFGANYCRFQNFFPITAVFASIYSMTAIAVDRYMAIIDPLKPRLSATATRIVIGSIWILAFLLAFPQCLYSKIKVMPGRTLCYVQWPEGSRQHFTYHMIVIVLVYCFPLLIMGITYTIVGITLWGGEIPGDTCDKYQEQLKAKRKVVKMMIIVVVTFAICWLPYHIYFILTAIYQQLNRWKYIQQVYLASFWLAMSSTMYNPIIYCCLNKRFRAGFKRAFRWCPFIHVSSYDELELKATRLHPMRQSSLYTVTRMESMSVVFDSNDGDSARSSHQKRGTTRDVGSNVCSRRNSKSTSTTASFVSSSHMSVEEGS

[5] = molecular target: Substance-P receptor (Cavia porcellus) (UniProt P30547); experiment: Antagonist activity at NK1 receptor in guinea pig ileum assessed as effect on substance P methyl ester-induced mechanical activity; assay type: functional, tissue-based; how it was run: as §3
Neuromedin-K receptor = molecular target: T4, Neuromedin-K receptor (Homo sapiens, UniProt P29371); experiment: Displacement of [125I][MePhe7]NKB from human NK3 receptor expressed in CHOK1 cells; assay type: cell-based, CHO-K1; how it was run: as §2
T4 sequence (P29371 whole entry): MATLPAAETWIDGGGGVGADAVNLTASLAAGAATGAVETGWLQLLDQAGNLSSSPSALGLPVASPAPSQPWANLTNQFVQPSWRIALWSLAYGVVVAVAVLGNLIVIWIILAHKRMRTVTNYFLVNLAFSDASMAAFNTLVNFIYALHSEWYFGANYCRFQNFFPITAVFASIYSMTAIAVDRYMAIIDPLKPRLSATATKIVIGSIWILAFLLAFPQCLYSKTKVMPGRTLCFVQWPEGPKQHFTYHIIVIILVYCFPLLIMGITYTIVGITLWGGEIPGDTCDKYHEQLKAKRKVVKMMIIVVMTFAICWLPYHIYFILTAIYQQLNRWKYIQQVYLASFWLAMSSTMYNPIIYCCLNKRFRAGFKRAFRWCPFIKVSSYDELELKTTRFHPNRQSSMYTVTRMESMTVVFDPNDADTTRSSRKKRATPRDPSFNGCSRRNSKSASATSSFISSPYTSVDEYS

Cavia porcellus [6] = experiment: Inhibition of [beta-Ala8]NKA(4-10)-induced bronchoconstriction in anesthetized Dunkin Hartley guinea pig at 100 nmol/kg, it relative to control; assay type: functional, organism-based; settings: 10 nmol/kg, in the assay text read “10 nmol/kg” for “100 nmol/kg”; how it was run: as §1

Substance-P receptor, sequence (P25103 whole entry): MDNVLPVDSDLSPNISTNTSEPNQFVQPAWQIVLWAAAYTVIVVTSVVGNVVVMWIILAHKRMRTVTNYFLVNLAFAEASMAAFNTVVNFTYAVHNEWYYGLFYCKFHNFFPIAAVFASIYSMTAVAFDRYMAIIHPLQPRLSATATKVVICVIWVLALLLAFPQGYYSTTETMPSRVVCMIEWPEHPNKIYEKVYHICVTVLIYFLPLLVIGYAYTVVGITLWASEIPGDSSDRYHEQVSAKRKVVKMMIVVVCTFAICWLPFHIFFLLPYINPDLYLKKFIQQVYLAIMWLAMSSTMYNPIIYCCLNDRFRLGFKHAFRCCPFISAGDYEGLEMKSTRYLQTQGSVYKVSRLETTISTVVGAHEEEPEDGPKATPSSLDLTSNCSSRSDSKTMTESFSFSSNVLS
Substance-P receptor (Cavia porcellus), sequence (P30547 whole entry): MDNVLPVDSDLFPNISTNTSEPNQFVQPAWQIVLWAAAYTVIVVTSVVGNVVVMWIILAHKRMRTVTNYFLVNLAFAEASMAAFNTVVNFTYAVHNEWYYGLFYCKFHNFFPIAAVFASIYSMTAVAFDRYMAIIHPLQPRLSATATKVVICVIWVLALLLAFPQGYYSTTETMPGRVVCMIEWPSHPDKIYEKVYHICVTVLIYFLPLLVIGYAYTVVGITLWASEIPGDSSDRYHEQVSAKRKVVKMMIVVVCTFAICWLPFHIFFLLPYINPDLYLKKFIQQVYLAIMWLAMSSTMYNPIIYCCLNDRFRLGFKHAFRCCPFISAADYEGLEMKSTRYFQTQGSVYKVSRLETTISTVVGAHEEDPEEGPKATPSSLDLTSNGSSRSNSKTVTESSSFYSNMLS

SMILES | inhibition in vivo at 0.01 µmol/kg (Cavia porcellus [1]) | Ki (Substance-P receptor) | ED50 (Cavia porcellus [2]) | pKb [3] | Ki (Substance-K receptor) | pKb [4] | pKb ([5]; filed as antagonist) | Ki (Neuromedin-K receptor) | Activity (Cavia porcellus [6]) | pKb [5]
O=C1C[C@@H](NC(=O)CN2CCC(N3CCOCC3)CC2)C(=O)NC[C@@H](Cc2ccccc2)NC(=O)[C@H](Cc2ccccc2)NC(=O)[C@H](Cc2c[nH]c3ccccc23)N1 | 80% | 126 nM (antagonist) | 0.00015 µmol/kg | 9.7 | 0.158 nM (antagonist) | 6.4 | 7.5 | 1260 nM (antagonist) | Active | –
NS(=O)(=O)N1CCN(CC(=O)N[C@@H]2CC(=O)N[C@@H](Cc3c[nH]c4ccccc34)C(=O)N[C@@H](Cc3ccccc3)C(=O)N[C@H](Cc3ccccc3)CNC2=O)CC1 | – | 200 nM (antagonist) | 0.00027 µmol/kg | 9.5 | 0.1 nM (antagonist) | 5.9 | – | 7940 nM (antagonist) | Active | < 5.5
